Calls of active or inactive are those of the source. The calls are words filed in the database; no cut-off is given here.
Columns and labels:
[1] = biological target: DNA topoisomerase 2-alpha (Homo sapiens) (UniProt P11388); assay: Inhibition of topoisomerase 2 (unknown origin)-mediated kinetoplast DNA decatenation assessed as concentration of the compound exhibiting activity of 100 uM etoposide after 30 mins by agarose gel electrophoresis
[2] = biological target: DNA topoisomerase 2-alpha (Homo sapiens) (UniProt P11388); assay: Inhibition of topoisomerase 2 (unknown origin)-mediated kinetoplast DNA decatenation assessed as intensity of supercoiled DNA after 30 mins by agarose gel electrophoresis relative to etoposide
Method in brief: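 kDNA with 2 U topoisomerase II, 37 °C for 30 min, then proteinase K for 15 min at 37 °C and a 1% agarose TAE gel at 1 V/cm. Supercoiled-DNA band intensity was measured, and each compound's value was standardized by dividing it by the etoposide value.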

[3] = biological target: T1, DNA topoisomerase 1 (Homo sapiens) (UniProt P11387); assay: Inhibition of topoisomerase 1 (unknown origin)-mediated relaxation of supercoiled plasmid DNA assessed as intensity of supercoiled DNA after 30 mins by agarose gel electrophoresis relative to camptothecin
T1 sequence (whole entry): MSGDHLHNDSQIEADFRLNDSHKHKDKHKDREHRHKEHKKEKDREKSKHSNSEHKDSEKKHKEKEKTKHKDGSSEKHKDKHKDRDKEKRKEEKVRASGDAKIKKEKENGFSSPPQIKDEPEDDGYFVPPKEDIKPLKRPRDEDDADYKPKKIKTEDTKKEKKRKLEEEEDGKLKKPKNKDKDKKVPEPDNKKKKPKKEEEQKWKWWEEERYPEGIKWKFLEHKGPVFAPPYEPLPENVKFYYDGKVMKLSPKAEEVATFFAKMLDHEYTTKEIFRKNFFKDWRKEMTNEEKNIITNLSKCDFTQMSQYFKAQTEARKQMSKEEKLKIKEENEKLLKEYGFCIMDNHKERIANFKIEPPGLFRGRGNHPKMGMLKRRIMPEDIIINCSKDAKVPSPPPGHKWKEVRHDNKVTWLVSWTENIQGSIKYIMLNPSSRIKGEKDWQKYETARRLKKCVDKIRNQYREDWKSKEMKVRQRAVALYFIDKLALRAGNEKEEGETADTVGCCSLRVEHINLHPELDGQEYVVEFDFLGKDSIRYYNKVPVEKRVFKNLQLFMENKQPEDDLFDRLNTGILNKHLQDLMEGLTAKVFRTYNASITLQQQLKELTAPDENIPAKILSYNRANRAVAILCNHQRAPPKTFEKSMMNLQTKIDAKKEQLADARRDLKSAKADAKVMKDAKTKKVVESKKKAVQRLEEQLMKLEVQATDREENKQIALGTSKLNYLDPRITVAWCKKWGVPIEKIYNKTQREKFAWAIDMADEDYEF
Method in brief: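 Topo I (2 U) relaxation of 250 ng supercoiled plasmid at pH 7.9 in Tris/NaCl/EDTA/BSA/spermidine/glycerol buffer, 37 °C for 30 min, with matched DMSO. Stopped with SDS, proteinase K digestion, 1% agarose TAE gel, ethidium stain. Supercoiled-band intensity of each compound is divided by that of the camptothecin control.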

[4] = biological target: DNA topoisomerase 2-alpha (Homo sapiens) (UniProt P11388); assay: Inhibition of topoisomerase 2 (unknown origin)-mediated kinetoplast DNA decatenation at 100 uM after 30 mins by agarose gel electrophoresis
[5] = biological target: T1, DNA topoisomerase 1 (Homo sapiens); assay: Inhibition of topoisomerase 1 (unknown origin)-mediated relaxation of supercoiled plasmid DNA assessed as concentration of the compound exhibiting activity of 100 uM camptothecin after 30 mins by agarose gel electrophoresis
[6] = biological target: T1, DNA topoisomerase 1 (Homo sapiens); assay: Inhibition of topoisomerase 1 (unknown origin)-mediated relaxation of supercoiled plasmid DNA at 100 uM after 30 mins by agarose gel electrophoresis

DNA topoisomerase 2-alpha (Homo sapiens), sequence (P11388 whole entry): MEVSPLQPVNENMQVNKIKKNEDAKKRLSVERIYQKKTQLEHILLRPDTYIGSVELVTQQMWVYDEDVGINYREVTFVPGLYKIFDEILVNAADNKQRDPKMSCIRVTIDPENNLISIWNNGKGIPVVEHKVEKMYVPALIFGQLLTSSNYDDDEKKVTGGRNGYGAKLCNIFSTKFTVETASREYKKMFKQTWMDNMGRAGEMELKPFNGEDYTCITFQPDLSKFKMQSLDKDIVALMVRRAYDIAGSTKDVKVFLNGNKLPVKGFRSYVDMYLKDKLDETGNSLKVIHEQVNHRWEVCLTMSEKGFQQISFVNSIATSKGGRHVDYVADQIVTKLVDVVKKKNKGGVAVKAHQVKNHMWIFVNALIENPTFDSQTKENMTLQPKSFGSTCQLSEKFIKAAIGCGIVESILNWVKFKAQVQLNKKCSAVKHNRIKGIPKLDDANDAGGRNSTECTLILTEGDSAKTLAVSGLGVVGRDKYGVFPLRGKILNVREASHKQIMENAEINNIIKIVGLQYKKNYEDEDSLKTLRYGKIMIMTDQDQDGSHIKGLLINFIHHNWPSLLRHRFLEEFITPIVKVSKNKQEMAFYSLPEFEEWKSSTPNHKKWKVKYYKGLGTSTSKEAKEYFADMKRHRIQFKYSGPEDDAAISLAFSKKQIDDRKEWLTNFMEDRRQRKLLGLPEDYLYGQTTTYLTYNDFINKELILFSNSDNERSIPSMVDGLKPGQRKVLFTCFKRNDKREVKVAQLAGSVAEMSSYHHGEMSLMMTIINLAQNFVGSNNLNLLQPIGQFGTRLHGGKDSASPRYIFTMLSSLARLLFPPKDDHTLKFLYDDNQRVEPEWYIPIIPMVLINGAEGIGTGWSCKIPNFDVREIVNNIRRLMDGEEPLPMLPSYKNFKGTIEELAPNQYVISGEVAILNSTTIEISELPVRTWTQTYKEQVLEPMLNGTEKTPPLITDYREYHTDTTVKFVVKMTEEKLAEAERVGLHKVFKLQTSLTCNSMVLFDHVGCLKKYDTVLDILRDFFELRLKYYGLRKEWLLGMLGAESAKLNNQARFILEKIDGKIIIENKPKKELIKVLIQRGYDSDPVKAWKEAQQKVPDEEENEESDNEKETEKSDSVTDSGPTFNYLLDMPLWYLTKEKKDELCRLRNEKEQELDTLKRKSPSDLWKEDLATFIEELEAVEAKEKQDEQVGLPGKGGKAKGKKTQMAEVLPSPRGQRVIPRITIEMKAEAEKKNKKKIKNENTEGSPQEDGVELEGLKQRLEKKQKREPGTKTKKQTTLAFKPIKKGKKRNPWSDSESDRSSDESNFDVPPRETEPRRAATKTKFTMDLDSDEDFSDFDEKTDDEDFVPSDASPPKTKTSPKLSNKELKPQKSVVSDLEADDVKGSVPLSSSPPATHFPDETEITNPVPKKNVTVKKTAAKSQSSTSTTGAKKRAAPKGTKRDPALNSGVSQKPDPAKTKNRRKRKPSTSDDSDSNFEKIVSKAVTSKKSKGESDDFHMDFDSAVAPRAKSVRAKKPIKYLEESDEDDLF

| Activity [1] | fold change (FC) [2] | fold change (FC) [3] | inhibition [4] | Activity [5] | inhibition [6] | Structure (SMILES) |
| --- | --- | --- | --- | --- | --- | --- |
|  | 1.03 | 0.4 | Active |  |  | CC1(C)CC[C@]2(C(=O)O)CC[C@]3(C)C(=CC[C@@H]4[C@@]5(C)CC[C@H](OC(=O)Nc6cccc7ccccc67)C(C)(C)[C@@H]5CC[C@]43C)[C@@H]2C1 |
| 68 µM | 1.12 | 1.64 |  | 16.1 µM |  | CC1(C)CC[C@]2(C(=O)O)CC[C@]3(C)C(=CC[C@@H]4[C@@]5(C)CC[C@H](OC(=O)NCc6ccccc6)C(C)(C)[C@@H]5CC[C@]43C)[C@@H]2C1 |
| 276 µM | 0.74 | 0.84 |  | 265 µM |  | CC1(C)CC[C@]2(C(=O)O)CC[C@]3(C)C(=CC[C@@H]4[C@@]5(C)CC[C@H](O)C(C)(C)[C@@H]5CC[C@]43C)[C@@H]2C1 |
| 53 µM | 1.26 | 1.57 |  | 15.2 µM |  | C=CCNC(=O)O[C@H]1CC[C@]2(C)[C@H]3CC=C4[C@@H]5CC(C)(C)CC[C@]5(C(=O)O)CC[C@@]4(C)[C@]3(C)CC[C@H]2C1(C)C |

The next lines start with the compound.

| Structure (SMILES) | Activity [1] | fold change (FC) [2] | fold change (FC) [3] | inhibition [4] | Activity [5] | inhibition [6] |
| --- | --- | --- | --- | --- | --- | --- |
| CC1(C)CC[C@]2(C(=O)O)CC[C@]3(C)C(=CC[C@@H]4[C@@]5(C)CC[C@H](OC(=O)Nc6ccc(-c7ccccc7)cc6)C(C)(C)[C@@H]5CC[C@]43C)[C@@H]2C1 | 46.5 µM | 1.21 | 0.79 |  |  |  |
| CC1(C)CC[C@]2(C(=O)NCc3ccccc3)CC[C@]3(C)C(=CC[C@@H]4[C@@]5(C)CC[C@H](O)C(C)(C)[C@@H]5CC[C@]43C)[C@@H]2C1 |  | 1.07 | 0.98 | Active |  | Active |
| CC1(C)CC[C@]2(C(=O)Nc3cccc4ccccc34)CC[C@]3(C)C(=CC[C@@H]4[C@@]5(C)CC[C@H](OC(=O)Nc6cccc7ccccc67)C(C)(C)[C@@H]5CC[C@]43C)[C@@H]2C1 |  | 1.07 | 1.55 | Active | 17.4 µM |  |
| CC1(C)CC[C@]2(C(=O)NCc3ccccc3)CC[C@]3(C)C(=CC[C@@H]4[C@@]5(C)CC[C@H](OC(=O)NCc6ccccc6)C(C)(C)[C@@H]5CC[C@]43C)[C@@H]2C1 | 57 µM | 1.21 | 1.42 |  | 25.4 µM |  |
| CC1(C)CC[C@]2(C(=O)NS(=O)(=O)c3ccccc3)CC[C@]3(C)C(=CC[C@@H]4[C@@]5(C)CC[C@H](OC(=O)NS(=O)(=O)c6ccccc6)C(C)(C)[C@@H]5CC[C@]43C)[C@@H]2C1 |  | 0.91 | 1.36 |  | 23.1 µM |  |
| CC1(C)CC[C@]2(C(=O)O)CC[C@]3(C)C(=CC[C@@H]4[C@@]5(C)CC[C@H](OS(=O)(=O)c6ccccc6)C(C)(C)[C@@H]5CC[C@]43C)[C@@H]2C1 |  | 0.92 | 0.54 |  |  |  |
| COc1cc([C@@H]2c3cc4c(cc3[C@@H](O[C@@H]3O[C@@H]5CO[C@@H](C)O[C@H]5[C@H](O)[C@H]3O)[C@H]3COC(=O)[C@H]23)OCO4)cc(OC)c1O |  |  |  | Active |  |  |
